In ChEMBL document CHEMBL1125434, “Preparation and in vitro and in vivo evaluation of quinolones with selective activity against gram-positive organisms” (1992) one finds MIC and ED50 data, which are given here for seven compounds.

Molecules are shown by their SMILES. ≈ marks a conversion by molar mass, not a printed value.

Holding throughout (type): functional
For assay [1], the system named is Staphylococcus epidermidis. Briefly: In vitro minimum inhibitory concentration against Staphylococcus epidermidis 3159 using brain-heart infusion agar. In outline: (§1)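 Overnight cultures were grown in BHI broth at 36 °C. Twofold dilutions of a 2000 µg/mL stock were made in BHI agar, giving 200–0.005 µg/mL. Plates received about 10^4 organisms and were incubated for 18 h at 36 °C. MIC was the lowest concentration with no visible growth on the plate.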

Another assay relates to Acinetobacter. Briefly: In vitro minimum inhibitory concentration against Acinetobacter CMX 669 using brain-heart infusion agar. In outline: as §1
Assay [2] deals with Staphylococcus aureus. Briefly: In vitro minimum inhibitory concentration against Staphylococcus aureus ATCC 6538P using brain-heart infusion agar. In a few lines: as §1
Another assay concerns Enterococcus faecium. Briefly: In vitro minimum inhibitory concentration against Enterococcus faecium ATCC 8043 using brain-heart infusion agar. In a few lines:
as §1

For another assay, the system named is Streptococcus agalactiae. Briefly: In vitro minimum inhibitory concentration against Streptococcus agalactiae CMX 508 using brain-heart infusion agar. In a few lines:
as §1

Assay [3] has as its system Pseudomonas aeruginosa. In words: In vitro minimum inhibitory concentration against Pseudomonas aeruginosa K799 / WT using brain-heart infusion agar. In outline: as §1
For a further assay, the system named is Klebsiella aerogenes. In words: In vitro minimum inhibitory concentration against Enterobacter aerogenes ATCC 13048 using brain-heart infusion agar. In outline:
as §1

Assay [4] deals with Staphylococcus aureus. Briefly: In vitro minimum inhibitory concentration against Staphylococcus aureus CMX 553 using brain-heart infusion agar. In outline: as §1
The next assay has as its system Streptococcus equinus. In words: In vitro minimum inhibitory concentration against Streptococcus bovis A5169 using brain-heart infusion agar. In outline: as §1
The test system of assay [5] is Staphylococcus aureus. Briefly: In vitro minimum inhibitory concentration against Staphylococcus aureus A 5177 using brain-heart infusion agar. In outline:
as §1

The next assay relates to Escherichia coli. Briefly: In vitro minimum inhibitory concentration against Escherichia coli Juhl using brain-heart infusion agar. In outline:
as §1

Assay [6] deals with Pseudomonas aeruginosa. In words: In vitro minimum inhibitory concentration against Pseudomonas aeruginosa A5007 using brain-heart infusion agar. In outline:
as §1

Another assay concerns Streptococcus pyogenes. In words: In vitro minimum inhibitory concentration against Streptococcus pyogenes 930 using brain-heart infusion agar. In outline:
as §1

The subject of another assay is Klebsiella pneumoniae. In words: In vitro minimum inhibitory concentration against Klebsiella pneumoniae 8045 using brain-heart infusion agar. In outline:
as §1

In assay [7] the test system is Staphylococcus aureus. In words: In vitro minimum inhibitory concentration against Staphylococcus aureus NCTC 10649 using brain-heart infusion agar. In outline:
as §1

Assay [8] relates to Staphylococcus aureus. In words: In vivo antibacterial activity against Staphylococcus aureus NCTC 10649 infected mouse by oral administration. In a few lines: (§2)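 Compound was given in water or in dilute NaOH diluted with water, orally or subcutaneously. The dose was split equally between 1 and 5 h post-infection. Groups were 10 mice at ≥3 dose levels. ED50 was calculated from day-6 cumulative mortality by the trimmed Logit method.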

The subject of assay [9] is Staphylococcus aureus. In words: In vivo antibacterial activity against Staphylococcus aureus NCTC 10649 infected mouse by subcutaneous administration. The note with it: sc. In outline:
as §2

What is called MIC is the lowest concentration that inhibits growth of the organism. Higher therefore signals weaker potency. Consider `NC1CCN(c2nc3c(cc2F)c(=O)c(C(=O)O)cn3-c2ccc(F)cc2F)C1` (stereo unspecified) [TOSUFLOXACIN], for which the minimal inhibitory concentration (MIC) was found to be 0.1 µg/mL (≈ 0.247 µM) in assay [1]; 0.1 µg/mL (≈ 0.247 µM) with Acinetobacter; 0.02 µg/mL (≈ 0.0495 µM) in the assay with Staphylococcus aureus [2]; 0.2 µg/mL (≈ 0.495 µM) against Enterococcus faecium; 0.39 µg/mL (≈ 0.965 µM) against Streptococcus agalactiae; 0.78 µg/mL (≈ 1.93 µM) against Pseudomonas aeruginosa [3]. In addition, the minimal inhibitory concentration (MIC) amounted to 0.05 µg/mL (≈ 0.124 µM) against Klebsiella aerogenes; 0.05 µg/mL (≈ 0.124 µM) with Staphylococcus aureus [4]; 0.39 µg/mL (≈ 0.965 µM) in the assay on Streptococcus equinus; 0.05 µg/mL (≈ 0.124 µM) in the assay with Staphylococcus aureus [5]; 0.02 µg/mL (≈ 0.0495 µM) in the assay on Escherichia coli; 0.78 µg/mL (≈ 1.93 µM) in the assay on Pseudomonas aeruginosa [6]. The minimum inhibitory concentration (MIC) against Streptococcus pyogenes turned out to be 0.2 µg/mL (≈ 0.495 µM); against Klebsiella pneumoniae, 0.02 µg/mL (≈ 0.0495 µM).
As usually defined, the ED50 is the dose that gives a 50% effect, or the effect in half of the subjects. A high value points to weaker potency. Take `CON=C1CCN(c2cc3c(cc2F)c(=O)c(C(=O)O)cn3-c2ccc(F)cc2F)CC1`: the MIC in the assay with Staphylococcus aureus [7] turned out to be 0.05 µg/mL (≈ 0.112 µM); in [1], 0.1 µg/mL (≈ 0.225 µM); against Acinetobacter, 6.2 µg/mL (≈ 13.9 µM); in the assay with Staphylococcus aureus [2] it was 0.05 µg/mL (≈ 0.112 µM); against Enterococcus faecium, 3.1 µg/mL (≈ 6.96 µM); against Streptococcus agalactiae, 1.56 µg/mL (≈ 3.5 µM). For the same compound, the MIC against Pseudomonas aeruginosa [3] was above 100 µg/mL; against Klebsiella aerogenes it was above 100 µg/mL; against Staphylococcus aureus [4], 0.2 µg/mL (≈ 0.449 µM); against Streptococcus equinus it was 6.2 µg/mL (≈ 13.9 µM); with Staphylococcus aureus [5], 0.1 µg/mL (≈ 0.225 µM); with Escherichia coli it was 0.2 µg/mL (≈ 0.449 µM). Besides, the MIC against Pseudomonas aeruginosa [6] is above 100 µg/mL; in the assay on Streptococcus pyogenes, 1.56 µg/mL (≈ 3.5 µM); against Klebsiella pneumoniae, 3.1 µg/mL (≈ 6.96 µM). The ED50 in the assay with Staphylococcus aureus [8] was above 12 mg/kg; with Staphylococcus aureus [9] it was above 8 mg/kg.
As to `O=C1CCN(c2nc3c(cc2F)c(=O)c(C(=O)O)cn3-c2ccc(F)cc2F)CC1`, the MIC turned out to be 0.1 µg/mL (≈ 0.24 µM) in the assay on Staphylococcus aureus [7]; 0.2 µg/mL (≈ 0.479 µM) in [1]; 1.56 µg/mL (≈ 3.74 µM) against Acinetobacter; 0.05 µg/mL (≈ 0.12 µM) in the assay with Staphylococcus aureus [2]; 1.56 µg/mL (≈ 3.74 µM) with Enterococcus faecium; 1.56 µg/mL (≈ 3.74 µM) with Streptococcus agalactiae. Further, the minimal inhibitory concentration (MIC) with Pseudomonas aeruginosa [3] is 3.1 µg/mL (≈ 7.43 µM); with Klebsiella aerogenes, 3.1 µg/mL (≈ 7.43 µM); in the assay on Staphylococcus aureus [4], 0.1 µg/mL (≈ 0.24 µM); with Streptococcus equinus, 3.1 µg/mL (≈ 7.43 µM); against Staphylococcus aureus [5] it was 0.1 µg/mL (≈ 0.24 µM); against Escherichia coli, 0.39 µg/mL (≈ 0.934 µM). The MIC in the assay on Pseudomonas aeruginosa [6] worked out at 12.5 µg/mL (≈ 30 µM); against Streptococcus pyogenes, 1.56 µg/mL (≈ 3.74 µM); in the assay on Klebsiella pneumoniae it was 0.39 µg/mL (≈ 0.934 µM).
With `O=C(O)c1cn(-c2ccc(F)cc2F)c2cc(N3CCC(=NO)CC3)c(F)cc2c1=O`, the MIC with Staphylococcus aureus [7] amounted to 0.1 µg/mL (≈ 0.232 µM); in [1] it was 0.1 µg/mL (≈ 0.232 µM); in the assay with Acinetobacter it was 1.56 µg/mL (≈ 3.62 µM); with Staphylococcus aureus [2], 0.05 µg/mL (≈ 0.116 µM); with Enterococcus faecium it was 0.39 µg/mL (≈ 0.904 µM); with Streptococcus agalactiae it was 0.39 µg/mL (≈ 0.904 µM). The MIC turned out to be 3.1 µg/mL (≈ 7.19 µM) in the assay on Pseudomonas aeruginosa [3]; 3.1 µg/mL (≈ 7.19 µM) against Klebsiella aerogenes; 0.1 µg/mL (≈ 0.232 µM) in the assay on Staphylococcus aureus [4]; 1.56 µg/mL (≈ 3.62 µM) against Streptococcus equinus; 0.1 µg/mL (≈ 0.232 µM) in the assay with Staphylococcus aureus [5]; 0.39 µg/mL (≈ 0.904 µM) in the assay with Escherichia coli. For the same compound, the minimum inhibitory concentration (MIC) is 6.2 µg/mL (≈ 14.4 µM) against Pseudomonas aeruginosa [6], 0.39 µg/mL (≈ 0.904 µM) against Streptococcus pyogenes and 0.39 µg/mL (≈ 0.904 µM) against Klebsiella pneumoniae. The figures for the 50% effective dose (ED50) in the assay with Staphylococcus aureus [8] and with Staphylococcus aureus [9] were 6 mg/kg and 3.2 mg/kg, respectively.
As to `O=C(O)c1cn(-c2ccc(F)cc2F)c2nc(N3CCC(=NO)CC3)c(F)cc2c1=O`, the MIC in the assay on Staphylococcus aureus [7] worked out at 0.1 µg/mL (≈ 0.231 µM); in [1], 0.2 µg/mL (≈ 0.463 µM); against Acinetobacter it was 3.1 µg/mL (≈ 7.17 µM); against Staphylococcus aureus [2], 0.05 µg/mL (≈ 0.116 µM); in the assay on Enterococcus faecium, 1.56 µg/mL (≈ 3.61 µM); against Streptococcus agalactiae, 0.78 µg/mL (≈ 1.8 µM). Further, the MIC in the assay on Pseudomonas aeruginosa [3] amounted to 6.2 µg/mL (≈ 14.3 µM); in the assay with Klebsiella aerogenes, 3.1 µg/mL (≈ 7.17 µM); in the assay on Staphylococcus aureus [4], 0.2 µg/mL (≈ 0.463 µM); in the assay on Streptococcus equinus, 3.1 µg/mL (≈ 7.17 µM); against Staphylococcus aureus [5] it was 0.1 µg/mL (≈ 0.231 µM); in the assay on Escherichia coli it was 0.78 µg/mL (≈ 1.8 µM). Also, the values for the MIC with Pseudomonas aeruginosa [6], with Streptococcus pyogenes and in the assay on Klebsiella pneumoniae were 12.5 µg/mL (≈ 28.9 µM), 1.56 µg/mL (≈ 3.61 µM) and 0.78 µg/mL (≈ 1.8 µM), respectively. For the same compound, the ED50 with Staphylococcus aureus [8] is above 8 mg/kg; with Staphylococcus aureus [9], above 2 mg/kg.
As to `CO/N=C1\CCN(c2nc3c(cc2F)c(=O)c(C(=O)O)cn3-c2ccc(F)cc2F)C1`, the minimal inhibitory concentration (MIC) in the assay on Staphylococcus aureus [7] was found to be 0.05 µg/mL (≈ 0.116 µM); in assay [1], 0.1 µg/mL (≈ 0.231 µM); against Acinetobacter it was 1.56 µg/mL (≈ 3.61 µM); in the assay on Staphylococcus aureus [2], 0.05 µg/mL (≈ 0.116 µM); in the assay with Enterococcus faecium, 0.39 µg/mL (≈ 0.902 µM); in the assay on Streptococcus agalactiae, 0.39 µg/mL (≈ 0.902 µM). For the same compound, the MIC was determined as 6.2 µg/mL (≈ 14.3 µM) in the assay on Pseudomonas aeruginosa [3]; 3.1 µg/mL (≈ 7.17 µM) with Klebsiella aerogenes; 0.1 µg/mL (≈ 0.231 µM) in the assay on Staphylococcus aureus [4]; 1.56 µg/mL (≈ 3.61 µM) in the assay on Streptococcus equinus; 0.1 µg/mL (≈ 0.231 µM) with Staphylococcus aureus [5]; 0.78 µg/mL (≈ 1.8 µM) in the assay with Escherichia coli. Moreover, the values for the MIC against Pseudomonas aeruginosa [6], in the assay on Streptococcus pyogenes and with Klebsiella pneumoniae were 6.2 µg/mL (≈ 14.3 µM), 0.78 µg/mL (≈ 1.8 µM) and 0.78 µg/mL (≈ 1.8 µM), respectively. For the same compound, the values for the 50% effective dose (ED50) with Staphylococcus aureus [8] and with Staphylococcus aureus [9] were above 12 mg/kg and 4.7 mg/kg, respectively.
With `NC1CCN(c2nc3c(cc2F)c(=O)c(C(=O)O)cn3C2CC2)C1` (stereo unspecified), the MIC in [1] was found to be 0.1 µg/mL (≈ 0.301 µM); in the assay with Acinetobacter it was 0.1 µg/mL (≈ 0.301 µM); in the assay with Staphylococcus aureus [2], 0.1 µg/mL (≈ 0.301 µM); against Enterococcus faecium, 0.39 µg/mL (≈ 1.17 µM); in the assay with Streptococcus agalactiae, 0.39 µg/mL (≈ 1.17 µM); in the assay on Pseudomonas aeruginosa [3] it was 0.1 µg/mL (≈ 0.301 µM). Moreover, the MIC was 0.02 µg/mL (≈ 0.0602 µM) in the assay on Klebsiella aerogenes; 0.1 µg/mL (≈ 0.301 µM) with Staphylococcus aureus [4]; 0.78 µg/mL (≈ 2.35 µM) in the assay on Streptococcus equinus; 0.2 µg/mL (≈ 0.602 µM) against Staphylococcus aureus [5]; 0.01 µg/mL (≈ 0.0301 µM) with Escherichia coli; 0.1 µg/mL (≈ 0.301 µM) in the assay with Pseudomonas aeruginosa [6]. The MIC in the assay with Streptococcus pyogenes came out at 0.39 µg/mL (≈ 1.17 µM); with Klebsiella pneumoniae, 0.01 µg/mL (≈ 0.0301 µM).
